Molecules are shown by their SMILES.

Activity and viability data for seven compounds are collected here from ChEMBL document CHEMBL1144150, “A new biflavonoid from Calophyllum panciflorum with antitumor-promoting activity” (J Nat Prod, 1999).

Type in all cases: cell-based
Data set [1] has as its system Raji. As to the kind of experiment: Antitumor-promoting activity assessed as TPA-induced EBV-early antigen activation in human Raji cells at 3.2 nmol after 48 hrs relative to TPA. The conditions noted are these: human gammaherpesvirus 4.
Data set [2] concerns Raji. As to the kind of experiment: Antitumor-promoting activity assessed as TPA-induced EBV-early antigen activation in human Raji cells at 32 nmol after 48 hrs relative to TPA. The conditions noted are these: human gammaherpesvirus 4. The procedure, abridged: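 Raji cells (EBV genome-carrying lymphoblastoid, nonproducer) in RPMI 1640 with 10% FBS, 1×10⁶/mL, given 4 mM n-butyric acid plus 32 pmol TPA (20 ng/mL) and test compound; 37 °C, CO₂, 48 h. EA-positive cells scored by indirect immunofluorescence using NPC patient sera, ≥500 cells counted, three repeats. Expressed as % of butyric acid+TPA control (100%), mean ± S.D.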

Data set [3] has as its system Raji. As to the kind of experiment: Antitumor-promoting activity assessed as TPA-induced EBV-early antigen activation in human Raji cells at 0.32 nmol after 48 hrs relative to TPA. Conditions: human gammaherpesvirus 4.
Data set [4] can be described thus: Cytotoxicity against human Raji cells assessed as cell viability at 16 nmol by trypan blue staining. The conditions noted are these: read-out: Activity.
Data set [5] in a line: Cytotoxicity against human Raji cells assessed as cell viability at 3.2 nmol by trypan blue staining. The conditions noted are these: read-out: Activity.
Data set [6] concerns Raji. As to the kind of experiment: Antitumor-promoting activity assessed as TPA-induced EBV-early antigen activation in human Raji cells at 16 nmol after 48 hrs relative to TPA. The conditions noted are these: human gammaherpesvirus 4.
A short description of data set [7]: Cytotoxicity against human Raji cells assessed as cell viability at 0.32 nmol by trypan blue staining. The conditions noted are these: read-out: Activity.
Data set [8] can be described thus: Cytotoxicity against human Raji cells assessed as cell viability at 32 nmol by trypan blue staining. The conditions noted are these: read-out: Activity.

As to `O=C1c2c(O)cc(O)cc2O[C@H](c2ccc(O)cc2)[C@H]1c1c(O)cc(O)c2c1O[C@H](c1ccc(O)c(O)c1)[C@@H](O)C2=O`, the Activity stood at 90.3% with Raji [1], 28.7% with Raji [2], 100% with Raji [3] and 63.9% in the data set on Raji [6]. Further, the viability at 16 nmol in data set [4] is more than 80%. Also, in data set [5], the viability at 3.2 nmol is more than 80%. Besides, in data set [7], the viability at 0.32 nmol was more than 80%. In data set [8], the viability at 32 nmol came to 70%.

On to `O=C1C[C@@H](c2ccc(O)cc2)Oc2c1c(O)cc(O)c2[C@H]1C(=O)c2c(O)cc(O)cc2O[C@@H]1c1ccc(O)cc1`, for which the Activity in the data set with Raji [1] was determined as 82.9%; with Raji [2], 19.4%; with Raji [3], 100%; in the data set on Raji [6], 48.2%. For the same compound, the viability at 16 nmol in data set [4] was more than 80%. Moreover, in data set [5], the viability at 3.2 nmol is more than 80%. Further, in data set [7], the viability at 0.32 nmol is more than 80%. Also, the viability at 32 nmol in data set [8] stood at 70%.

In the case of `O=C1c2c(O)cc(O)cc2O[C@H](c2ccc(O)cc2)[C@H]1c1c(O)cc(O)c2c1O[C@H](c1ccc(O)cc1)[C@@H](O)C2=O`, the Activity in the data set on Raji [1] was determined as 88.2%; with Raji [2], 25.3%; in the data set with Raji [3] it was 95.7%; in the data set with Raji [6], 61%. Further, the viability at 16 nmol in data set [4] is more than 80%. Further, the viability at 3.2 nmol in data set [5] is more than 80%. In addition, the viability at 0.32 nmol in data set [7] is more than 80%. For the same compound, in data set [8], the viability at 32 nmol came out at 70%.

As for `O=C1c2c(O)cc(O)cc2O[C@@H](c2ccc(O)cc2)[C@@H]1c1c(O)cc(O)c2c(=O)c(O)c(-c3ccc(O)c(O)c3)oc12` [PANCIBIFLAVONOL], the Activity in the data set on Raji [1] was 75%; with Raji [2] it was 22.1%; with Raji [3] it was 94.4%; in the data set with Raji [6], 50.2%. Further, in data set [4], the viability at 16 nmol is more than 80%. The viability at 3.2 nmol in data set [5] was more than 80%. Moreover, the viability at 0.32 nmol in data set [7] is more than 80%. Further, in data set [8], the viability at 32 nmol amounted to 70%.

As to `O=C1c2c(O)cc(O)cc2O[C@@H](c2ccc(O)cc2)[C@@H]1c1c(O)cc(O)c2c(=O)c(O)c(-c3ccc(O)cc3)oc12` [GARCINIANIN], the Activity with Raji [1] came out at 69.2%; in the data set on Raji [3] it was 89.4%; in the data set with Raji [6], 31.4%. In data set [4], the viability at 16 nmol is more than 80%. Besides, the viability at 3.2 nmol in data set [5] is more than 80%. For the same compound, the viability at 0.32 nmol in data set [7] is more than 80%. Moreover, the viability at 32 nmol in data set [8] is 70%.

Regarding `O=C1c2c(O)cc(O)cc2O[C@H](c2ccc(O)cc2)[C@H]1c1c(O)cc(O)c2c(=O)cc(-c3ccc(O)c(O)c3)oc12` [MORELLOFLAVONE], the values for the Activity in the data set with Raji [1], in the data set on Raji [3] and in the data set on Raji [6] were 72.6%, 91.2% and 40.1%, respectively. Besides, the viability at 16 nmol in data set [4] is more than 80%. In addition, the viability at 3.2 nmol in data set [5] was more than 80%. For the same compound, the viability at 0.32 nmol in data set [7] was more than 80%. The viability at 32 nmol in data set [8] came out at 70%.

As to `O=C1C[C@@H](c2ccc(O)c(O)c2)Oc2c1c(O)cc(O)c2[C@H]1C(=O)c2c(O)cc(O)cc2O[C@@H]1c1ccc(O)cc1`, the Activity in the data set with Raji [1] is 71.3%; with Raji [3], 90.6%; in the data set on Raji [6], 42.5%. Also, the viability at 16 nmol in data set [4] was more than 80%. In addition, the viability at 3.2 nmol in data set [5] is more than 80%. For the same compound, in data set [7], the viability at 0.32 nmol was more than 80%. Further, the viability at 32 nmol in data set [8] was 70%.
